We go through 24 molecules from ChEMBL document CHEMBL3865815, “Synthesis, anti-cancer evaluation of benzenesulfonamide derivatives as potent tubulin-targeting agents” (Eur J Med Chem, 2016).

Converted amounts (≈) assume the structure as drawn. The source made the active and inactive calls. No cut-off for these calls is given here.

A short description of data set [1]: Antiproliferative activity against human SKOV3 cells after 72 hrs by MTT assay. To be noted: SK-OV-3, 72 h. In kind it is functional, cell-based. In outline: (§1)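 Cells grown in RPMI 1640 with heat-inactivated 10% FBS, 1 mmol/L sodium pyruvate and 2 mmol/L L-glutamine at 37 °C, 5% CO2. Seeded at 3.5×10^4 cells/mL and left 24 h, then exposed to compound for 72 h; DMSO control at 0.5% final. Surviving cells measured by MTT, OD 492/620 nm. IC50 taken from triplicate experiments.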
For orientation: Tetrazolium dyes change colour on reduction, which living cells bring about.

Data set [2] is described as follows: Antiproliferative activity against human HCT116 cells after 72 hrs by MTT assay. In kind it is functional, cell-based. To be noted: HCT-116, 72 h. The method in brief:
as §1

A short description of data set [3]: Antiproliferative activity against human HepG2 cells after 72 hrs by MTT assay. In kind it is functional, cell-based. Conditions: HepG2, 72 h. The method in brief:
as §1

Data set [4] is described as follows: Antiproliferative activity against human PC3 cells after 72 hrs by MTT assay. Conditions: PC-3, 72 h. In kind it is functional, cell-based. The method in brief:
as §1

A short description of data set [5]: Antiproliferative activity against human KB cells after 72 hrs by MTT assay. In kind it is functional, cell-based. In outline:
as §1

Data set [6] is described as follows: Antiproliferative activity against human K562 cells after 72 hrs by MTT assay. In kind it is functional, cell-based. Conditions: K562, 72 h. The method in brief:
as §1

The nature of data set [7]: Antiproliferative activity against human MCF7/ADR cells after 72 hrs by MTT assay. The class given is functional, cell-based. Conditions: NCI/ADR-RES. The method in brief: as §1
Data set [8] is described as follows: Antiproliferative activity against human MCF7 cells after 72 hrs by MTT assay. The class given is functional, cell-based. To be noted: MCF7, 72 h. The method in brief: as §1
The test system of data set [9] is A549. In words: Inhibition of alpha tubulin polymerization in human A549 cells at 200 nM by Hoechst 33258 staining based fluorescent microscopic analysis. In kind it is cell-based. In outline:
(§2)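 A549 cells treated 24 h with agent (200 nM or 50 nM) or DMSO control. α-Tubulin stained with primary antibody and DyLight488 secondary antibody, nuclei with Hoechst 33258. Imaged by fluorescence microscopy.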

Data set [10] in a line: Antiproliferative activity against human KB/VCR cells after 72 hrs by MTT assay. In kind it is functional, cell-based. The method in brief: as §1
For data set [11], the species on record is Bos taurus. Kind of data set: Inhibition of bovine tubulin assessed as induction of microtubule depolymerization at 1 uM preincubated with compound followed by GTP addition by spectrophotometric analysis. The method in brief:
(§3)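 Bovine brain tubulin rich in microtubule-associated protein, 2 mg/mL, in 80 mM PIPES pH 6.9, 2 mM MgCl2, 0.5 mM EGTA and 5% glycerol, incubated with test agent or DMSO in cuvettes. Polymerization started with 1 mM GTP at 37 °C and followed by absorbance at 340 nm.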

A short description of data set [12]: Antiproliferative activity against human K562/A02 cells after 72 hrs by MTT assay. To be noted: K562/A02, 72 h. The class given is functional, cell-based. The method in brief: as §1
The species named for data set [13] is Bos taurus. Kind of data set: Inhibition of bovine tubulin assessed as induction of microtubule depolymerization at 3 uM preincubated with compound followed by GTP addition by spectrophotometric analysis. In outline:
as §3

Data set [14] is filed under the species Bos taurus. In words: Induction of bovine tubulin polymerization at 10 uM preincubated followed by GTP addition by spectrophotometric analysis. The method in brief:
as §3

For data set [15], the system named is A549. Kind of data set: Inhibition of alpha tubulin polymerization in human A549 cells at 50 nM by Hoechst 33258 staining based fluorescent microscopic analysis. In kind it is cell-based. In outline:
as §2

Data set [16] relates to SW480. Kind of data set: Induction of apoptosis in human SW480 cells assessed as early apoptotic cells at 50 nM after 24 hrs by propidium iodide-staining based FACS analysis (reference value: 3.41 %). The class given is functional. The method in brief:
(§4)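 SW480 cells grown in 60 mm dishes to 70–80% confluence and treated 24 h, with DMSO as vehicle. All cells harvested, fixed in 70% alcohol and washed twice in cold PBS. Stained 30 min at 37 °C in 5 µg/ml propidium iodide, 100 µg/ml RNase and 0.2% Triton X-100, then analysed by flow cytometry.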
On the technique in general: Flow cytometry measures light scatter and fluorescence of single cells or particles in a stream.

Data set [17] is described as follows: Solubility of compound in pure water at 25 degC. The class given is physicochemical. In outline:
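Measured in pure water at 25 °C.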

The test system of data set [18] is SW480. In words: Induction of apoptosis in human SW480 cells assessed as accumulation of cells at M2 quadrant at 50 nM after 24 hrs by propidium iodide-staining based FACS analysis (reference value: 96.68 %). In kind it is functional. In outline: as §4

In general, IC50 refers to the point on the concentration scale where inhibition reaches its midpoint. Low values mean inhibition by little substance, high ones a need for much substance. As for `O=S(=O)(c1ccc(-c2cnc(C3CC3)o2)cc1)N1CCCc2ccccc21`, the half-inhibitory concentration (IC50) was 47 nM in [1], 49 nM in data set [2], 29 nM in [3] and 38 nM in data set [4].
Turning to `Cc1ccc2c(c1)OCCCN2S(=O)(=O)c1ccc(-c2cnc(C3CC3)o2)cc1`, the half-inhibitory concentration (IC50) in data set [1] worked out at 179 nM; in [2], 766 nM; in data set [3], 795 nM; in [4], 241 nM.
Regarding `Cc1ccc2c(c1)N(S(=O)(=O)c1ccc(-c3cnc(C4CC4)o3)cc1)CCCO2`, the half-inhibitory concentration (IC50) stood at 34 nM in data set [1], 29 nM in [2], 31 nM in [3] and 41 nM in [4].
Taken in the same sequence, the figures for `COc1ccc2c(c1)OCCCN2S(=O)(=O)c1ccc(-c2cnc(C3CC3)o2)cc1` were 185 nM, 223 nM, 229 nM and 271 nM.
On to `O=S(=O)(c1ccc(-c2cnc(C3CC3)o2)cc1)N1CCCOc2cc(F)ccc21`, for which the half-maximal inhibitory concentration (IC50) worked out at 15 nM in data set [5]; 14 nM in [6]; 12 nM in data set [7]; 6 nM in data set [8]; 28 nM in data set [1]; 30 nM in data set [2]. The half-inhibitory concentration (IC50) in data set [3] worked out at 65 nM; in [4] it was 42 nM; in data set [10], 12 nM; in data set [12], 46 nM. The inhibition result in the data set on A549 [9] and in the data set filed under Bos taurus [11] was “Active” throughout.
On to `COc1cccc2c1C(=O)c1c(O)c3c(c(O)c1C2=O)C[C@@](O)(C(=O)CO)C[C@@H]3O[C@H]1C[C@H](N)[C@H](O)[C@H](C)O1` [DOXORUBICIN], for which the half-maximal inhibitory concentration (IC50) in data set [5] worked out at 141 nM; in data set [6], 6 nM; in data set [7], 2940 nM; in data set [8], 140 nM; in data set [10] it was 1290 nM; in [12], 5960 nM.
As to `O=S(=O)(c1ccc(-c2cnc(C3CC3)o2)cc1)N1CCCOc2ccc(Cl)cc21`, the IC50 in data set [1] was 19 nM; in data set [2] it was 39 nM; in data set [3], 28 nM; in [4], 18 nM.
For `CN1CCN(S(=O)(=O)c2ccc(-c3cnc(C4CC4)o3)cc2)c2ccccc2C1` the same measures were 199 nM, 256 nM, 525 nM and 347 nM.
For `COc1ccc2c(c1)N(S(=O)(=O)c1ccc(-c3cnc(C4CC4)o3)cc1)CCCO2` the same measures were 53 nM, 47 nM, 49 nM and 14 nM.
As for `O=[N+]([O-])c1ccc2c(c1)N(S(=O)(=O)c1ccc(-c3cnc(C4CC4)o3)cc1)CCCO2`, the IC50 is 53 nM in data set [1], 133 nM in [2], 149 nM in [3] and 119 nM in [4].
Taken in the same sequence, the figures for `O=S(=O)(c1ccc(-c2cnc(C3CC3)o2)cc1)N1CCOc2ccccc21` were 47 nM, 71 nM, 58 nM and 77 nM.
For `O=S(=O)(c1ccc(-c2cnc(C3CC3)o2)cc1)N1CCCOc2ccccc21` the same measures were 36 nM, 40 nM, 40 nM and 27 nM.
For `O=S(=O)(c1ccc(-c2cnc(C3CC3)o2)cc1)N1CCSc2ccccc21` the same measures were 39 nM, 45 nM, 48 nM and 49 nM.
Turning to `COC(=O)Nc1nc2cc(C(=O)c3cccs3)ccc2[nH]1`, in the data set filed under Bos taurus [13], the inhibition entry is “Active”.
Consider `O=S(=O)(c1ccc(-c2cnc(C3CC3)o2)cc1)N1CCCSc2ccccc21`, for which the IC50 in data set [1] amounted to 49 nM; in data set [2] it was 88 nM; in data set [3] it was 27 nM; in data set [4], 34 nM.
For `O=S(=O)(c1ccc(-c2cnc(C3CC3)o2)cc1)N1CCOCc2ccccc21` the same measures were 175 nM, 187 nM, 242 nM and 137 nM.
Taken in the same sequence, the figures for `O=S(=O)(c1ccc(-c2cnc(C3CC3)o2)cc1)N1CCC[S+]([O-])c2ccccc21` (centres undefined) were more than 1000 nM, more than 1000 nM, more than 1000 nM and more than 1000 nM.
Take `Nc1ccc2c(c1)OCCCN2S(=O)(=O)c1ccc(-c2cnc(C3CC3)o2)cc1`: the IC50 in data set [1] came to 56 nM; in data set [2] it was 87 nM; in [3], 100 nM; in [4] it was 33 nM.
In the case of `CC(=O)O[C@H]1C(=O)[C@@]2(C)[C@H]([C@H](OC(=O)c3ccccc3)[C@]3(O)C[C@H](OC(=O)[C@H](O)[C@@H](NC(=O)c4ccccc4)c4ccccc4)C(C)=C1C3(C)C)[C@]1(OC(C)=O)CO[C@@H]1C[C@@H]2O`, the outcome in the data set filed under Bos taurus [14] was Active.
As for `CC[C@]1(O)C[C@H]2CN(CCc3c([nH]c4ccccc34)[C@@](C(=O)OC)(c3cc4c(cc3OC)N(C=O)[C@H]3[C@@](O)(C(=O)OC)[C@H](OC(C)=O)[C@]5(CC)C=CCN6CC[C@]43[C@@H]65)C2)C1` [VINCRISTINE], the IC50 in [5] came to 36 nM; in [6] it was 4 nM; in data set [7], 308 nM; in [8], 29 nM; in [10] it was 871 nM; in data set [12] it was 926 nM. Further, the inhibition entry in the data set with A549 [15] was “Active”.
For orientation: solubility means the dissolved amount per volume that the medium holds. A higher solubility goes with a readily soluble substance. For the molecule `O=S(=O)(c1ccc(-c2cnc(C3CC3)o2)cc1)N1CCCOc2ccc(F)cc21`, the IC50 in data set [5] worked out at 7 nM; in data set [6] it was 8 nM; in [7] it was 20 nM; in data set [8] it was 21 nM; in data set [1], 15 nM; in data set [2], 24 nM. The IC50 in data set [3] was 36 nM; in [4], 18 nM; in data set [10] it was 7 nM; in [12] it was 13 nM. For the same molecule, the Activity in the data set on SW480 [16] is on record as 7.74%; in the data set on SW480 [18] it was 92.28%. The same molecule showed a solubility in data set [17] of 10 µg/mL (≈ 24.1 µM). Moreover, the inhibition entry with A549 [9] and in the data set filed under Bos taurus [11] was “Active” each time.
`O=S(=O)(c1ccc(-c2cnc(C3CC3)o2)cc1)N1CCCCc2ccccc21`: the 50% inhibitory concentration (IC50) was 38 nM in data set [1], 72 nM in data set [2], 73 nM in data set [3] and 39 nM in data set [4].
Taken in the same sequence, the figures for `O=[N+]([O-])c1ccc2c(c1)OCCCN2S(=O)(=O)c1ccc(-c2cnc(C3CC3)o2)cc1` were 120 nM, 145 nM, 71 nM and 72 nM.
On to `O=S1(=O)CCCN(S(=O)(=O)c2ccc(-c3cnc(C4CC4)o3)cc2)c2ccccc21`, for which the IC50 came out at 1620 nM in [1], 263 nM in data set [2], 2170 nM in data set [3] and 5880 nM in [4].
